# Data reported in ChEMBL document CHEMBL1129383, “Potent immunosuppressants, 2-alkyl-2-aminopropane-1,3-diols” (J Med Chem, 1996).
# pIC50: −log10 of the molar value.
# What was measured:
# [1] = Immunosuppressive activity on mouse allogenic MLR in vitro; format: functional
# Procedure, shortened: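 Responders were BALB/c spleen cells (5 × 10⁵, H-2^d). Stimulators were an equal number of C57BL/6 spleen cells (H-2^b) treated with mitomycin C for 30 min at 37 °C. Co-culture in RPMI 1640 with 5 × 10⁻⁵ M 2-mercaptoethanol, 10% FCS and varied compound, 4 days at 37 °C, 5% CO₂. Proliferation read by MTT. IC50 is the mean of triplicates.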
# Rattus norvegicus [2] = assay: Mean survival time of rats after skin allograft (oral administration) at 0.3 mg/kg; format: functional
# Procedure, shortened: (§1)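 LEW rat (male, 4 wk) dorsal skin grafted onto lateral thorax of F344 rats (male, 4 wk). Compounds in 5% (hydroxypropyl)methylcellulose given orally, daily for 10 days from transplant day. Grafts inspected daily until rejection (>90% necrosis of graft epithelium); mean survival time in days ± SD. "Toxic" means animals died.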
# Rattus norvegicus [3] = assay: Mean survival time of rats after skin allograft (oral administration) at 3 mg/kg; format: functional; procedure, shortened: as §1
# Rattus norvegicus [4] = assay: Mean survival time of rats after skin allograft (oral administration) at 100 mg/kg; toxic - animals died; format: ADME, organism-based; set-up: dose 100 mg/kg, route oral; details: in vivo; procedure, shortened: as §1
# Rattus norvegicus [5] = assay: Mean survival time of rats after skin allograft (intraperitoneal administration) at 0.3 mg/kg; format: functional
# Procedure, shortened: as §1, with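 “20% (hydroxypropyl)-β-cyclodextrin” for “5% (hydroxypropyl)methylcellulose”, “ip” for “orally,”, “SD, n = 4–5, Mann-Whitney U test.” for “SD.”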
# Rattus norvegicus [6] = assay: Mean survival time of rats after skin allograft (intraperitoneal administration) at 0.1 mg/kg; format: functional
# Procedure, shortened: as §1, with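 “20% (hydroxypropyl)-β-cyclodextrin” for “5% (hydroxypropyl)methylcellulose”, “ip” for “orally,”, “SD, n = 4–5, Mann-Whitney U test.” for “SD.”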
# Rattus norvegicus [7] = assay: Mean survival time of rats after skin allograft (oral administration) at 10 mg/kg; format: functional; procedure, shortened: as §1
# Rattus norvegicus [8] = assay: Mean survival time of rats after skin allograft (oral administration) at 1 mg/kg; format: functional; procedure, shortened: as §1
# Rattus norvegicus [9] = assay: Mean survival time of rats after skin allograft (intraperitoneal administration) at 3 mg/kg; format: functional
# Procedure, shortened: as §1, with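 “20% (hydroxypropyl)-β-cyclodextrin” for “5% (hydroxypropyl)methylcellulose”, “ip” for “orally,”, “SD, n = 4–5, Mann-Whitney U test.” for “SD.”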
# Mus musculus = species on record: Mus musculus; assay: Effect of compound on IL-2 production from alloantigen-stimulated mouse spleen cells; format: functional, cell-based
# Procedure, shortened: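 BALB/c spleen cells at 5×10^6 cells/mL co-cultured with an equal number of mitomycin C-pretreated C57BL/6 spleen cells, with or without test compound, in RPMI 1640 with 5×10^-5 M 2-mercaptoethanol and 10% FCS; 48 h at 37 °C. Supernatant IL-2 activity measured by IL-2-dependent CTLL-2 proliferation, given in units/mL.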
# Rattus norvegicus [10] = assay: Mean survival time of rats after skin allograft (intraperitoneal administration) at 10 mg/kg; toxic - animals died; format: ADME, organism-based; set-up: dose 10 mg/kg, route intraperitoneal; details: in vivo, ip
# Procedure, shortened: as §1, with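 “20% (hydroxypropyl)-β-cyclodextrin” for “5% (hydroxypropyl)methylcellulose”, “ip” for “orally,”, “SD, n = 4–5, Mann-Whitney U test.” for “SD.”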
# Rattus norvegicus [11] = assay: Mean survival time of rats after skin allograft (oral administration) at 30 mg/kg; format: functional; procedure, shortened: as §1
# Rattus norvegicus [12] = assay: Mean survival time of rats after skin allograft (oral administration) at 0.1 mg/kg; format: functional; procedure, shortened: as §1
# Rattus norvegicus [13] = assay: Mean survival time of rats after skin allograft (intraperitoneal administration) at 1 mg/kg; format: functional
# Procedure, shortened: as §1, with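 “20% (hydroxypropyl)-β-cyclodextrin” for “5% (hydroxypropyl)methylcellulose”, “ip” for “orally,”, “SD, n = 4–5, Mann-Whitney U test.” for “SD.”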
# Rattus norvegicus [14] = assay: Mean survival time of rats after skin allograft (intraperitoneal administration) at 10 mg/kg; format: functional
# Procedure, shortened: as §1, with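 “20% (hydroxypropyl)-β-cyclodextrin” for “5% (hydroxypropyl)methylcellulose”, “ip” for “orally,”, “SD, n = 4–5, Mann-Whitney U test.” for “SD.”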
# Rattus norvegicus [15] = assay: Mean survival time of rats after skin allograft (intraperitoneal administration) at 30 mg/kg; toxic - animals died; format: ADME, organism-based; set-up: dose 30 mg/kg, route intraperitoneal; details: in vivo, ip
# Procedure, shortened: as §1, with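 “20% (hydroxypropyl)-β-cyclodextrin” for “5% (hydroxypropyl)methylcellulose”, “ip” for “orally,”, “SD, n = 4–5, Mann-Whitney U test.” for “SD.”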
# Rattus norvegicus [16] = assay: Mean survival time of rats after skin allograft (intraperitoneal administration) at 20 mg/kg; format: functional
# Procedure, shortened: as §1, with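 “20% (hydroxypropyl)-β-cyclodextrin” for “5% (hydroxypropyl)methylcellulose”, “ip” for “orally,”, “SD, n = 4–5, Mann-Whitney U test.” for “SD.”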
# Rattus norvegicus [17] = assay: Mean survival time of rats after skin allograft (intraperitoneal administration) at 1 mg/kg; toxic - animals died; format: ADME, organism-based; set-up: dose 1 mg/kg, route intraperitoneal; details: in vivo, ip
# Procedure, shortened: as §1, with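 “20% (hydroxypropyl)-β-cyclodextrin” for “5% (hydroxypropyl)methylcellulose”, “ip” for “orally,”, “SD, n = 4–5, Mann-Whitney U test.” for “SD.”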
# Rattus norvegicus [18] = assay: Mean survival time of rats after skin allograft (intraperitoneal administration) at 30 mg/kg; format: functional
# Procedure, shortened: as §1, with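 “20% (hydroxypropyl)-β-cyclodextrin” for “5% (hydroxypropyl)methylcellulose”, “ip” for “orally,”, “SD, n = 4–5, Mann-Whitney U test.” for “SD.”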
# Rattus norvegicus [19] = assay: Mean survival time of rats after skin allograft (intraperitoneal administration) at 100 mg/kg; toxic - animals died; format: ADME, organism-based; set-up: dose 100 mg/kg, route intraperitoneal; details: in vivo, ip
# Procedure, shortened: as §1, with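 “20% (hydroxypropyl)-β-cyclodextrin” for “5% (hydroxypropyl)methylcellulose”, “ip” for “orally,”, “SD, n = 4–5, Mann-Whitney U test.” for “SD.”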
# Rattus norvegicus [20] = assay: Mean survival time of rats after skin allograft (intraperitoneal administration) at 20 mg/kg; toxic - animals died; format: ADME, organism-based; set-up: dose 20 mg/kg, route intraperitoneal; details: in vivo, ip
# Procedure, shortened: as §1, with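 “20% (hydroxypropyl)-β-cyclodextrin” for “5% (hydroxypropyl)methylcellulose”, “ip” for “orally,”, “SD, n = 4–5, Mann-Whitney U test.” for “SD.”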
# Rattus norvegicus [21] = assay: Mean survival time of rats after skin allograft (oral administration) at 30 mg/kg; toxic - animals died; format: ADME, organism-based; set-up: dose 30 mg/kg, route oral; details: in vivo; procedure, shortened: as §1
compound,measurement,setting,value
CCCCCCCCCCC(N)(CO)CO,pIC50,[1],6.36
CCCCCCCCCCCCCCC(N)(CO)CO,MST,Rattus norvegicus [2],13.6 days
same,MST,Rattus norvegicus [3],36.4 days
same,MST,Rattus norvegicus [4],Toxic
same,MST,Rattus norvegicus [5],23.1 days
same,MST,Rattus norvegicus [6],11.2 days
same,MST,Rattus norvegicus [7],46.4 days
same,MST,Rattus norvegicus [8],24.4 days
same,MST,Rattus norvegicus [9],44.4 days
same,pIC50,Mus musculus,< 6.00
same,MST,Rattus norvegicus [10],Toxic
same,MST,Rattus norvegicus [11],52.2 days
same,MST,Rattus norvegicus [12],10.3 days
same,MST,Rattus norvegicus [13],39 days
same,pIC50,[1],8.23
CCCCCCCCCCCCC/C=C/C[C@@H](O)[C@H](O)C(N)(CO)CO,MST,Rattus norvegicus [14],14 days
same,MST,Rattus norvegicus [9],9.8 days
same,MST,Rattus norvegicus [15],Toxic
same,MST,Rattus norvegicus [13],8.2 days
same,pIC50,[1],7.25
same,MST,Rattus norvegicus [16],16.6 days
CCCCCCC(O)CCCCCC/C=C/C[C@@H](O)[C@H](O)[C@@](N)(CO)C(=O)O (stereo partly specified),MST,Rattus norvegicus [5],9.6 days
same,MST,Rattus norvegicus [6],7.6 days
same,MST,Rattus norvegicus [17],Toxic
same,pIC50,[1],8.20
CCCCCCCCCCCCCCCCCCCCC(N)(CO)CO,pIC50,[1],6.72
CCCCCCCCCCCCC(N)(CO)CO,pIC50,[1],6.57
CCCCCCC(=O)CCCCCC/C=C/C[C@@H](O)[C@H](O)[C@@](N)(CO)C(=O)O [MYRIOCIN],MST,Rattus norvegicus [17],Toxic
same,pIC50,[1],8.52
CCCCCCCCC(N)(CO)CO,pIC50,[1],5.43
CCCCCCCCCCCCCC(N)(CO)CO,pIC50,[1],7.92
CCCCCCCCCCCCCCCC[C@@H](O)[C@H](O)C(N)(CO)CO,MST,Rattus norvegicus [14],11.8 days
same,MST,Rattus norvegicus [9],9.2 days
same,MST,Rattus norvegicus [15],Toxic
same,MST,Rattus norvegicus [13],8.2 days
same,pIC50,[1],6.49
same,MST,Rattus norvegicus [16],15 days
CCCCCCC(O)CCCCCCCCC[C@@H](O)[C@H](O)C(N)(CO)CO (stereo partly specified),MST,Rattus norvegicus [18],12.5 days
same,MST,Rattus norvegicus [19],Toxic
same,MST,Rattus norvegicus [14],12.2 days
same,MST,Rattus norvegicus [9],11 days
same,MST,Rattus norvegicus [13],9.2 days
same,pIC50,[1],5.79
CCCCCCCCCCCCCCCCCCCCCCC(N)(CO)CO,pIC50,[1],5.80
C/C=C/C[C@@H](C)[C@@H](O)[C@H]1C(=O)N[C@@H](CC)C(=O)N(C)CC(=O)N(C)[C@@H](CC(C)C)C(=O)N[C@@H](C(C)C)C(=O)N(C)[C@@H](CC(C)C)C(=O)N[C@@H](C)C(=O)N[C@H](C)C(=O)N(C)[C@@H](CC(C)C)C(=O)N(C)[C@@H](CC(C)C)C(=O)N(C)[C@@H](C(C)C)C(=O)N1C [CYCLOSPORINE],MST,Rattus norvegicus [3],10.3 days
same,MST,Rattus norvegicus [18],19.4 days
same,MST,Rattus norvegicus [7],13.5 days
same,MST,Rattus norvegicus [8],8.5 days
same,MST,Rattus norvegicus [11],20.5 days
same,MST,Rattus norvegicus [13],7.6 days
CCCCCCCCCCCCCCCCCCC(N)(CO)CO,MST,Rattus norvegicus [5],11.2 days
same,MST,Rattus norvegicus [9],17.6 days
same,MST,Rattus norvegicus [10],Toxic
same,MST,Rattus norvegicus [13],14.8 days
same,pIC50,[1],7.92
CCCCCCCCCCCCCCCCC(N)(CO)CO,MST,Rattus norvegicus [5],14.3 days
same,MST,Rattus norvegicus [6],10.5 days
same,MST,Rattus norvegicus [20],Toxic
same,MST,Rattus norvegicus [9],41.8 days
same,MST,Rattus norvegicus [13],38.5 days
same,pIC50,[1],8.00
CCCCCCC(O)CCCCCC/C=C/C[C@@H](O)[C@H](O)C(N)(CO)CO (stereo partly specified),MST,Rattus norvegicus [14],11.8 days
same,MST,Rattus norvegicus [9],9.2 days
same,MST,Rattus norvegicus [15],Toxic
same,MST,Rattus norvegicus [13],8.2 days
same,pIC50,[1],8.33
same,MST,Rattus norvegicus [16],13.4 days
CCCCCCCCCCCCC/C=C/C[C@H]1OC(=O)[C@](N)(CO)[C@@H]1O,pIC50,[1],8.44
CCCCCCCCCCCCC/C=C/C[C@@H](O)[C@H](O)[C@@](N)(CO)C(=O)O,MST,Rattus norvegicus [5],10.6 days
same,MST,Rattus norvegicus [6],9 days
same,MST,Rattus norvegicus [17],Toxic
same,pIC50,[1],8.92
CCCCCCCCCCCCCCCC(N)(CO)CO,MST,Rattus norvegicus [2],28.5 days
same,MST,Rattus norvegicus [3],47 days
same,MST,Rattus norvegicus [21],Toxic
same,MST,Rattus norvegicus [7],8.3 days
same,MST,Rattus norvegicus [8],35.5 days
same,MST,Rattus norvegicus [10],Toxic
same,MST,Rattus norvegicus [12],18.8 days
same,pIC50,[1],8.54
CCCCCCCCCCCCC/C=C/C[C@H]1OC(=O)[C@](N)(CO)[C@H]1O,pIC50,[1],8.00
